Values after ≈ are worked out from the molar mass of the structure shown. Where a name gives a salt, the structure may show the parent alone. Active and inactive are the calls of the source. The rule behind the calls is not given here.
Assays:
Penicillium chrysogenum = experiment: Antifungal activity against Penicillium chrysogenum ATCC 10106 assessed as reduction in fungal growth incubated for 48 hrs by broth microdilution method; type: functional
Method in brief: (§1)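 Conidia were harvested from cultures grown on malt extract agar at 30 °C for 7 d and counted by hemocytometer (mean of three counts). Stock suspensions were diluted 1:50 in malt extract broth. Compounds were made as 4.0 mg/mL DMSO stocks and two-fold serially diluted in broth. Plates were incubated at 30 °C for 48 h and read at A405. MIC is the lowest concentration with no viability. Fluconazole was the positive control, DMSO the vehicle; triplicate.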

Escherichia coli [1] = experiment: Antimicrobial activity against Escherichia coli NCTC 11954 producing penicillinase assessed as inhibition of microbial growth incubated for 24 hrs by microbroth dilution method; type: functional
Method in brief: (§2)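 Bacteria were grown in suitable medium at 37 °C for 24 h and adjusted to 0.5 McFarland. Compound DMSO stocks were two-fold serially diluted in broth, and 10^6 inoculum was added. Plates were incubated at 37 °C for 24 h and read at A625. MIC is the lowest concentration showing no viability. Fluoroquinolone positive controls, DMSO negative, sterility and growth controls were included; triplicate.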

Candida albicans = experiment: Antifungal activity against Candida albicans ATCC 10231 assessed as reduction in fungal growth incubated for 48 hrs by broth microdilution method; type: functional
L6 = experiment: Cytotoxicity against rat L6 cells assessed as inhibition of cell viability incubated for 24 hrs by MTT assay; type: cell-based; conditions: L6, 24 h
Method in brief: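 L6 rat myoblasts were grown in glucose-DMEM with 10% FBS, 1 mM L-glutamine, penicillin and streptomycin at 37 °C in 5% CO2. They were seeded at 2 × 10^4 cells/well and allowed to attach for 24 h. Cells were exposed to graded concentrations for 24 h, with 0.1% DMSO as vehicle. MTT (0.5 mg/mL) was added for 4 h, formazan was dissolved in DMSO, and A570 was read. Viability is given relative to vehicle. IC50 came from dose-effect curves; triplicate.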

Salmonella enterica = experiment: Antimicrobial activity against Salmonella enterica ATCC 13312 assessed as inhibition of microbial growth incubated for 24 hrs by microbroth dilution method; type: functional; method in brief: as §2
Staphylococcus aureus [2] = experiment: Antimicrobial activity against methicillin-resistant Staphylococcus aureus ATCC 33591 assessed as inhibition of microbial growth incubated for 24 hrs by microbroth dilution method; type: functional
Aspergillus flavus = experiment: Antifungal activity against Aspergillus flavus ATCC 9643 assessed as reduction in fungal growth incubated for 48 hrs by broth microdilution method; type: functional; method in brief: as §1
Escherichia coli [3] = experiment: Antimicrobial activity against Escherichia coli O157:H7 assessed as inhibition of microbial growth incubated for 24 hrs by microbroth dilution method; type: functional
Staphylococcus aureus [4] = experiment: Antimicrobial activity against methicillin-sensitive Staphylococcus aureus ATCC 9253 assessed as inhibition of microbial growth incubated for 24 hrs by microbroth dilution method; type: functional; method in brief: as §2
Stachybotrys chartarum [5] = experiment: Antifungal activity against Stachybotrys chartarum IBT 7711 assessed as reduction in fungal growth incubated for 48 hrs by broth microdilution method; type: functional; method in brief: as §1
Stachybotrys chartarum [6] = experiment: Potency index, ratio of fluconazole MIC to test compound MIC for Stachybotrys chartarum IBT 7711 measured after 48 hrs by broth microdilution method; type: functional
Fusarium solani = experiment: Antifungal activity against Fusarium solani ATCC 36031 assessed as reduction in fungal growth incubated for 48 hrs by broth microdilution method; type: functional; method in brief: as §1
Pseudomonas aeruginosa = experiment: Antimicrobial activity against Pseudomonas aeruginosa ATCC 9627 assessed as inhibition of microbial growth incubated for 24 hrs by microbroth dilution method; type: functional; method in brief: as §2
Escherichia coli [7] = experiment: Antimicrobial activity against Escherichia coli ATCC 8739 assessed as inhibition of microbial growth incubated for 24 hrs by microbroth dilution method; type: functional; method in brief: as §2
Listeria monocytogenes = experiment: Antimicrobial activity against Listeria monocytogenes ATCC 19115 assessed as inhibition of microbial growth incubated for 24 hrs by microbroth dilution method; type: functional; method in brief: as §2
Escherichia coli [8] = experiment: Antimicrobial activity against fluoroquinolone-resistant Escherichia coli assessed as inhibition of microbial growth incubated for 24 hrs by microbroth dilution method; type: functional
Escherichia coli [9] = experiment: Potency index, ratio of norfloxacin MIC to test compound MIC for fluoroquinolone-resistant Escherichia coli measured after 24 hrs by microbroth dilution method; type: functional
Escherichia coli [10] = experiment: Potency index, ratio of ciprofloxacin HCl MIC to test compound MIC for fluoroquinolone-resistant Escherichia coli measured after 24 hrs by microbroth dilution method; type: functional

| SMILES | MIC (Penicillium chrysogenum) [µM] | MIC (Escherichia coli [1]) | MIC (Candida albicans) | IC50 (L6) [µM] | MIC (Salmonella enterica) | MIC (Staphylococcus aureus [2]) | MIC (Aspergillus flavus) | MIC (Escherichia coli [3]) [µM] | MIC (Staphylococcus aureus [4]) | MIC (Stachybotrys chartarum [5]) [µM] | Ratio (Stachybotrys chartarum [6]) | MIC (Fusarium solani) [µM] | MIC (Pseudomonas aeruginosa) | MIC (Escherichia coli [7]) | MIC (Listeria monocytogenes) | MIC (Escherichia coli [8]) [µM] | Ratio (Escherichia coli [9]) | Ratio (Escherichia coli [10]) |
| --- | --- | --- | --- | --- | --- | --- | --- | --- | --- | --- | --- | --- | --- | --- | --- | --- | --- | --- |
| COc1c(N2C[C@@H]3CCCN(C(C)=O)[C@@H]3C2)c(F)cc2c(=O)c(C(=O)N[C@H]3C(O)O[C@H](CO)[C@@H](O)[C@@H]3O)cn(C3CC3)c12 (stereo not given in full) | 1.7 (≈ 1.03 µg/mL) | 207 µM | 207 µM (≈ 125 µg/mL) | 5.08 | inactive | 207 µM | 207 µM (≈ 125 µg/mL) | 828 | inactive | 1.7 (≈ 1.03 µg/mL) | 100 | 207 (≈ 125 µg/mL) | 51.8 µM | 207 µM | 103 µM | 310 | – | – |
| CCn1cc(C(=O)O)c(=O)c2cc(F)c(N3CCNCC3)cc21 [NORFLOXACIN] | 196 (≈ 62.5 µg/mL) | 24.4 µM | < 5.9 µM | 3.43 | < 5.9 µM | 24.4 µM | 783 µM (≈ 250 µg/mL) | < 5.9 | 24.4 µM | 196 (≈ 62.5 µg/mL) | – | 391 (≈ 125 µg/mL) | 98 µM | 48.9 µM | < 5.9 µM | 294 | – | – |
| COc1c(N2C[C@@H]3CCCN[C@@H]3C2)c(F)cc2c(=O)c(C(=O)O)cn(C3CC3)c12 [MOXIFLOXACIN] | 1.1 (≈ 0.442 µg/mL) | < 0.5 µM | 1.1 µM (≈ 0.442 µg/mL) | 5.78 | < 4.3 µM | < 0.5 µM | 286 µM (≈ 115 µg/mL) | < 0.5 | < 0.5 µM | 2.3 (≈ 0.923 µg/mL) | – | 286 (≈ 115 µg/mL) | 71.5 µM | < 0.5 µM | < 0.5 µM | 3.4 | – | – |
| O=C(O)c1cn(C2CC2)c2cc(N3CCNCC3)c(F)cc2c1=O [CIPROFLOXACIN HYDROCHLORIDE] | < 10.6 | – | 0.3 µM | – | < 5.2 µM | < 5.2 µM | inactive | – | < 5.2 µM | 85 | – | < 10.6 | < 5.2 µM | – | 0.5 µM | – | – | – |
| CCn1cc(C(=O)N[C@H]2C(O)O[C@H](CO)[C@@H](O)[C@@H]2O)c(=O)c2cc(F)c(N3CCN(C(C)=O)CC3)cc21 (stereo not given in full) | 120 (≈ 62.5 µg/mL) | 239 µM | 59.9 µM (≈ 31.3 µg/mL) | 3.72 | 14.9 µM | 478 µM | 478 µM (≈ 250 µg/mL) | 59.9 | inactive | 120 (≈ 62.5 µg/mL) | – | 239 (≈ 125 µg/mL) | inactive | inactive | inactive | 89.8 | 3 | – |
| CC(=O)N1CCN(c2cc3c(cc2F)c(=O)c(C(=O)N[C@H]2C(O)O[C@H](CO)[C@@H](O)[C@@H]2O)cn3C2CC2)CC1 (stereo not given in full) | 234 (≈ 125 µg/mL) | inactive | inactive | 4.03 | inactive | inactive | 234 µM (≈ 125 µg/mL) | 234 | inactive | 468 (≈ 250 µg/mL) | – | 468 (≈ 250 µg/mL) | inactive | inactive | inactive | 702 | – | – |
| CCn1cc(C(=O)N[C@H]2C(OC(C)=O)O[C@H](COC(C)=O)[C@@H](OC(C)=O)[C@@H]2OC(C)=O)c(=O)c2cc(F)c(N3CCN(C(C)=O)CC3)cc21 (stereo not given in full) | 45.3 (≈ 31.3 µg/mL) | 181 µM | 5.6 µM (≈ 3.87 µg/mL) | 5.32 | 11.3 µM | 362 µM | 362 µM (≈ 250 µg/mL) | 45.3 | inactive | 45.3 (≈ 31.3 µg/mL) | 2 | 181 (≈ 125 µg/mL) | inactive | inactive | inactive | 136 | 2 | – |
| CC(=O)OC[C@H]1OC(OC(C)=O)[C@H](NC(=O)c2cn(C3CC3)c3cc(N4CCN(C(C)=O)CC4)c(F)cc3c2=O)[C@@H](OC(C)=O)[C@@H]1OC(C)=O (stereo not given in full) | < 5.6 | inactive | inactive | 3.62 | 11.1 µM | inactive | 712 µM (≈ 500 µg/mL) | 178 | inactive | 356 (≈ 250 µg/mL) | – | 356 (≈ 250 µg/mL) | 11.1 µM | inactive | inactive | 267 | – | 2 |
| COc1c(N2C[C@@H]3CCCN(C(C)=O)[C@@H]3C2)c(F)cc2c(=O)c(C(=O)N[C@H]3C(OC(C)=O)O[C@H](COC(C)=O)[C@@H](OC(C)=O)[C@@H]3OC(C)=O)cn(C3CC3)c12 (stereo not given in full) | 162 (≈ 125 µg/mL) | inactive | 80.9 µM (≈ 62.5 µg/mL) | 5.53 | inactive | 162 µM | 162 µM (≈ 125 µg/mL) | 162 | inactive | 324 (≈ 250 µg/mL) | – | 324 (≈ 250 µg/mL) | 324 µM | 162 µM | < 5 µM | 485 | – | – |
| OC(Cn1cncn1)(Cn1cncn1)c1ccc(F)cc1F [FLUCONAZOLE] | 204 (≈ 62.5 µg/mL) | – | 408 µM (≈ 125 µg/mL) | – | – | – | 51 µM (≈ 15.6 µg/mL) | – | – | 102 (≈ 31.3 µg/mL) | – | 102 (≈ 31.3 µg/mL) | – | – | – | – | – | – |

Reference: ChEMBL document CHEMBL4765367, “Design, synthesis and antimicrobial evaluation of novel glycosylated-fluoroquinolones derivatives” (Eur J Med Chem, 2020)
